Test results from ChEMBL document CHEMBL4304784, “Discovery of new potent dual sigma receptor/GluN2b ligands with antioxidant property as neuroprotective agents” (Eur J Med Chem, 2019).
Converted amounts (≈) assume the structure as drawn.

What was measured:
[1] = Selectivity ratio of Ki for sigma2 receptor in rat liver membranes to Ki for GluN1a/GluN2B (unknown origin) expressed in mouse L(tk-) cell membranes; assay type: cell-based
[2] = Cytotoxicity against human SH-SY5Y cells assessed as cell viability at 10 uM incubated for 48 hrs by MTT assay (reference value: 100 +/- 12.00%); assay type: cell-based; conditions: read-out: Activity
Method in brief: (§1)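 Cells kept in DMEM Glutamax with 10% FBS and antibiotic/antimycotic at 37 °C, 5% CO2. Plated at 2x10^3 cells/well 24 h before dosing. Compounds taken from DMSO and diluted in medium, final DMSO ≤1.0%. Exposure 48 h, then MTT added for 4 h at 37 °C. Read as A595 minus A655. Triplicates, at least three independent experiments, mean ± SEM.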

[3] = biological target: Sigma non-opioid intracellular receptor 1 (Cavia porcellus, UniProt Q60492); experiment: Displacement of [3H]-(+)-pentazocine from sigma1 receptor in guinea pig brain cortex membranes incubated for 120 mins by solid scintillation counting method; assay type: cell membranes
Method in brief: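 Guinea pig brain cortex membranes (about 100 µg protein) with 2 nM [3H]-(+)-pentazocine in 50 mM TRIS pH 7.4 at 37 °C. Non-specific binding defined with 10 µM unlabeled (+)-pentazocine. Six concentrations, 10^-5 to 10^-10 M, in duplicate. 120 min with shaking, filtration, solid scintillator counting.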

[4] = Antioxidant activity assessed as H2O2 radical scavenging activity; assay type: functional
Method in brief: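 Compounds at 0.05, 0.1, 0.2 and 0.4 mg/mL in phosphate buffer pH 7.4. 0.353 mL of 4 mM H2O2 in phosphate buffer added to 2.0 mL of each solution, absorbance read at 239 nm. Percent inhibition calculated from absorbances relative to control. Triplicate, mean ± SEM.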

[5] = Cytotoxicity against human Hep3B cells assessed as decrease in cell viability incubated for 48 hrs by MTT assay; assay type: cell-based, Hep 3B2; conditions: read-out: LD50
Method in brief: (§2)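 Cells kept in DMEM Glutamax with 10% FBS and antibiotic/antimycotic at 37 °C, 5% CO2. Seeded 24 h before dosing (SH-SY5Y at 2x10^3 cells/well). Compounds in DMSO serially diluted in medium, final DMSO 1.0%, exposure 48 h. MTT added for 4 h at 37 °C, read A595 minus A655. LD50 from linear regression of dose-log response curves; triplicates, three experiments, mean ± SEM.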

[6] = Cytotoxicity against human SH-SY5Y cells assessed as cell viability at 100 uM incubated for 48 hrs by MTT assay (reference value: 100 +/- 12.00%); assay type: cell-based; conditions: read-out: Activity; method in brief: as §1
[7] = Cytotoxicity against human Hep3B cells assessed as cell viability at 25 uM incubated for 48 hrs by MTT assay relative to control; assay type: cell-based, Hep 3B2; conditions: read-out: Activity; method in brief: as §1
[8] = Antioxidant activity assessed as ABTS radical scavenging activity incubated for 40 mins; assay type: functional
Method in brief: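 Test compound at 0.05, 0.1, 0.2 and 0.4 mg/mL (200 µL) added to 1.8 mL ethanolic ABTS 7mM. Incubated 40 min at room temperature, absorbance read at 735 nm against ABTS solution. Percent inhibition computed from absorbances and used to derive IC50. Triplicate, mean ± SEM; ascorbic acid as reference.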

[9] = Cytotoxicity against human HeLa cells assessed as cell viability at 25 uM incubated for 48 hrs by MTT assay relative to control; assay type: cell-based; conditions: read-out: Activity; method in brief: as §1
[10] = Cytotoxicity against human SH-SY5Y cells assessed as cell viability at 50 uM incubated for 48 hrs by MTT assay (reference value: 100 +/- 12.00%); assay type: cell-based; conditions: read-out: Activity; method in brief: as §1
SH-SY5Y = experiment: Neuroprotective activity against H2O2-induced toxicity in human SH-SY5Y cells assessed as cell viability at 25 uM pretreated for 48 hrs followed by H2O2 challenge and measured after 4 hrs by MTT assay (reference value: 18 +/- 2.64%); assay type: functional; conditions: read-out: Activity
[11] = Cytotoxicity against human HeLa cells assessed as decrease in cell viability incubated for 48 hrs by MTT assay; assay type: cell-based; conditions: read-out: LD50; method in brief: as §2
[12] = Cytotoxicity against human HeLa cells assessed as cell viability at 100 uM incubated for 48 hrs by MTT assay relative to control; assay type: cell-based; conditions: read-out: Activity; method in brief: as §1
[13] = Cytotoxicity against human HeLa cells assessed as cell viability at 50 uM incubated for 48 hrs by MTT assay relative to control; assay type: cell-based; conditions: read-out: Activity; method in brief: as §1
[14] = biological target: T1, Glutamate NMDA receptor; GRIN1/GRIN2B (Homo sapiens, UniProt Q05586+Q13224); experiment: Displacement of [3H]ifenprodil from GluN1a/GluN2B (unknown origin) expressed in mouse L(tk-) cell membranes after 120 mins by solid scintillation counting method
Method in brief: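 Membranes (about 20 μg protein) from mouse L(tk-) cells stably carrying GluN1a/GluN2B, induced with 4 μM dexamethasone and 4 μM ketamine for 24 h. Incubated with 5 nM [3H]ifenprodil in 5 mM TRIS/1 mM EDTA pH 7.5 at 37 °C, 120 min. Non-specific binding defined with 10 μM ifenprodil.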

[15] = Cytotoxicity against human SH-SY5Y cells assessed as cell viability at 25 uM incubated for 48 hrs by MTT assay (reference value: 100 +/- 12.00%); assay type: cell-based; conditions: read-out: Activity; method in brief: as §1
[16] = Cytotoxicity against human Hep3B cells assessed as cell viability at 50 uM incubated for 48 hrs by MTT assay relative to control; assay type: cell-based, Hep 3B2; conditions: read-out: Activity; method in brief: as §1
[17] = Cytotoxicity against human Hep3B cells assessed as cell viability at 10 uM incubated for 48 hrs by MTT assay relative to control; assay type: cell-based, Hep 3B2; conditions: read-out: Activity; method in brief: as §1
[18] = Cytotoxicity against human SH-SY5Y cells assessed as decrease in cell viability incubated for 48 hrs by MTT assay; assay type: cell-based; conditions: read-out: LD50; method in brief: as §2
[19] = Cytotoxicity against human HeLa cells assessed as cell viability at 10 uM incubated for 48 hrs by MTT assay relative to control; assay type: cell-based; conditions: read-out: Activity; method in brief: as §1
[20] = Selectivity ratio of Ki for sigma1 receptor in guinea pig brain membranes to Ki for sigma2 receptor in rat liver membranes; assay type: cell membranes
[21] = biological target: T2, Sigma intracellular receptor 2 (Rattus norvegicus, UniProt Q5U3Y7); experiment: Displacement of [3H]-di-o-tolylguanidine from sigma2 receptor in rat liver membranes in the presence of sigma1 receptor ligand (+)-pentazocine incubated for 120 mins by scintillation counting method; assay type: cell membranes
T2 sequence (Q5U3Y7 whole entry): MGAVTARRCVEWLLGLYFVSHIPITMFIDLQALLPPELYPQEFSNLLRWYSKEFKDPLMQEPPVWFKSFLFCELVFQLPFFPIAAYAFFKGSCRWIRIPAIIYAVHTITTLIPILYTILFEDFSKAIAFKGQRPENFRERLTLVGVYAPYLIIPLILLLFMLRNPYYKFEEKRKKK
Method in brief: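 Rat liver membranes (about 100 µg protein) with 3 nM [3H]di-o-tolylguanidine in 50 mM TRIS pH 8.0 containing 500 nM (+)-pentazocine, at rt. Non-specific binding defined with 10 µM unlabeled DTG. Concentrations 10^-5 to 10^-10 M, in duplicate. 120 min, filtration, scintillation counting. Three independent experiments, mean ± SEM.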

[22] = Cytotoxicity against human Hep3B cells assessed as cell viability at 100 uM incubated for 48 hrs by MTT assay relative to control; assay type: cell-based, Hep 3B2; conditions: read-out: Activity; method in brief: as §1
[23] = biological target: T1, Glutamate NMDA receptor; GRIN1/GRIN2B; experiment: Potency index, ratio of ifenprodil Ki to test compound Ki for displacement of [3H]ifenprodil from GluN1a/GluN2B (unknown origin) expressed in mouse L(tk-) cell membranes

Sigma non-opioid intracellular receptor 1, sequence (Q60492 whole entry): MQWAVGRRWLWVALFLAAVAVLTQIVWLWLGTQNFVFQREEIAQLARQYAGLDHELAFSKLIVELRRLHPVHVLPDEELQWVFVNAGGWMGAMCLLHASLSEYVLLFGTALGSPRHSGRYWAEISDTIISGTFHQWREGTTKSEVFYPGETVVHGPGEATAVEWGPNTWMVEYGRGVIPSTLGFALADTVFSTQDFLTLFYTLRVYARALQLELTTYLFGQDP

Row | SMILES | Ratio Ki [1] | viability at 48 h, 10 µM [2] [%] | Ki [3] [µM] | IC50 [4] [µg/mL] | CC50 at 48 h [5] [µM] | viability at 48 h, 100 µM [6] [%] | viability at 48 h, 25 µM [7] [%] | IC50 [8] [µg/mL] | viability at 48 h, 25 µM [9] [%] | viability at 48 h, 50 µM [10] [%] | viability at 25 µM (SH-SY5Y) [%] | CC50 at 48 h [11] [µM] | viability at 48 h, 100 µM [12] [%] | viability at 48 h, 50 µM [13] [%] | Ki [14] [µM] | viability at 48 h, 25 µM [15] [%] | viability at 48 h, 50 µM [16] [%] | viability at 48 h, 10 µM [17] [%] | CC50 at 48 h [18] [µM] | viability at 48 h, 10 µM [19] [%] | other results
1 | Cc1ccc(CN(C)CCCCN2C(=O)CCc3ccccc32)c(C)c1 | 6.4 | 92 | 0.06 | 29.16 (≈ 83.2 µM) | 60 | 78 | 81 | 26.24 (≈ 74.9 µM) | 59 | 90 | 98 | 76 | 47 | 57 | 0.005 | 79 to 95 | 52 | 77 | 231 | 79 | Ratio Ki [20]: 1.9; Ki [21]: 0.032 µM; viability at 48 h, 100 µM [22]: 223%
2 | O=C1CCc2ccccc2N1CCCCN1CCN(c2ccc(F)cc2)CC1 | 2.6 | 127 | 0.016 | 24.04 (≈ 63 µM) | 77 | 60 | 83 | 21.34 (≈ 55.9 µM) | 78 | 116 | 86 | 128 | 70 | 70 | 0.0081 | 84 to 121 | 54 | 99 | 63 | 88 | Ratio Ki [20]: 0.76; Ki [21]: 0.021 µM; viability at 48 h, 100 µM [22]: 41%
3 | O=C1CCc2ccccc2N1CCCCN1CCN(C2CCCCC2)CC1 | 0.75 | 91 | 0.021 | 38.29 (≈ 104 µM) | 81 | 99 | 70 | 35.79 (≈ 96.8 µM) | 75 | 86 | 105 | 265 | 94 | 79 | 0.002 | 81 to 111 | 48 | 106 | 493 | 83 | Ratio Ki [23]: 5; Ratio Ki [20]: 14; Ki [21]: 0.0015 µM; viability at 48 h, 100 µM [22]: 52%
4 | O=c1oc(-c2ccccc2)nn1CCCCN1CCN(C2CCCCC2)CC1 | 4 | 81 | 0.035 | 73.07 (≈ 190 µM) | 71 | 105 | 76 | 69.25 (≈ 180 µM) | 48 | 75 | 114 | 76 | 57 | 46 | 0.023 | 78 to 105 | 72 | 72 | 81 | 62 | Ratio Ki [20]: 0.37; Ki [21]: 0.093 µM; viability at 48 h, 100 µM [22]: 143%
5 | O=c1oc(-c2ccccc2)nn1CCCCN1CCC2(CC1)OCc1ccccc12 | 2 | 120 | 0.019 | 21.19 (≈ 52.3 µM) | 51 | 1 | 90 | 17.96 (≈ 44.3 µM) | 80 | 50 | 101 | 55 | 5 | 60 | 0.0082 | 96 to 104 | 42 | 87 | 53 | 99 | Ratio Ki [20]: 1.2; Ki [21]: 0.016 µM; viability at 48 h, 100 µM [22]: 4%
